The test system of assay [1] is Escherichia coli. Description: Minimum inhibitory concentration (lowest peptide concentration) required to prevent visible bacterial growth after 18 hr of incubation at 37 C in Mueller-Hinton broth against Escherichia coli D22. Format: functional. In short, it runs like this:
(§1)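 Broth microdilution susceptibility test per NCCLS guidelines, in Mueller–Hinton broth with about 1.5–2.0 × 10^5 CFU/mL inoculum. Plates were incubated 18 h at 37 °C. MIC was taken as the lowest peptide concentration with no visible growth. Strains were ATCC strains or clinical isolates; E. coli O18:K1:H7 Bort is an encapsulated isolate from neonatal spinal fluid, and the S. aureus isolate is MRSA.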

Assay [2] relates to Salmonella enteritidis. As to the kind of experiment: Minimum inhibitory concentration (lowest peptide concentration) required to prevent visible bacterial growth after 18 hr of incubation at 37 C in Mueller-Hinton broth against Salmonella enteritidis D5. As to conditions: Salmonella enterica.
In assay [3] the test system is Escherichia coli. Description: Minimum inhibitory concentration (lowest peptide concentration) required to prevent visible bacterial growth after 18 hr of incubation at 37 C in Mueller-Hinton broth against Escherichia coli ATCC 25922. The following applies: ATCC 25922, 18 h. In kind it is functional. In short, it runs like this:
as §1

The test system of another assay is Staphylococcus aureus. Description: Minimum inhibitory concentration (lowest peptide concentration) required to prevent visible bacterial growth after 18 hr of incubation at 37 C in Mueller-Hinton broth against Staphylococcus aureus G. Format: functional. The gist of the method: as §1
Assay [4] has as its system Escherichia coli. As to the kind of experiment: Minimum inhibitory concentration (lowest peptide concentration) required to prevent visible bacterial growth after 18 hr of incubation at 37 C in Mueller-Hinton broth against Escherichia coli O18:K1:H7. Format: functional. The gist of the method: as §1
The subject of assay [5] is Klebsiella pneumoniae. As to the kind of experiment: Minimum inhibitory concentration (lowest peptide concentration) required to prevent visible bacterial growth after 18 hr of incubation at 37 C in Mueller-Hinton broth against Klebsiella pneumoniae 79. Format: functional. The gist of the method: as §1
Assay [6] has as its system Escherichia coli. Description: Minimum inhibitory concentration (lowest peptide concentration) required to prevent visible bacterial growth after 18 hr of incubation at 37 C in Mueller-Hinton broth against Escherichia coli ML-35. Format: functional. In short, it runs like this:
as §1

Assay [7] concerns Escherichia coli. Description: Minimum inhibitory concentration (lowest peptide concentration) required to prevent visible bacterial growth after 18 hr of incubation at 37 C in Mueller-Hinton broth against Escherichia coli D21. In kind it is functional. The gist of the method:
as §1

Assay [8] relates to Staphylococcus epidermidis. As to the kind of experiment: Minimum inhibitory concentration (lowest peptide concentration) required to prevent visible bacterial growth after 18 hr of incubation at 37 C in Mueller-Hinton broth against Staphylococcus epidermidis 4. Format: functional. The gist of the method: as §1
Another assay relates to Acinetobacter baumannii. Description: Minimum inhibitory concentration (lowest peptide concentration) required to prevent visible bacterial growth after 18 hr of incubation at 37 C in Mueller-Hinton broth against Acinetobacter baumannii 118A. In kind it is functional. The gist of the method: as §1
The test system of assay [9] is Klebsiella pneumoniae. As to the kind of experiment: Minimum inhibitory concentration (lowest peptide concentration) required to prevent visible bacterial growth after 18 hr of incubation at 37 C in Mueller-Hinton broth against Klebsiella pneumoniae 22. In kind it is functional. In short, it runs like this:
as §1

The subject of assay [10] is Salmonella enteritidis. As to the kind of experiment: Minimum inhibitory concentration (lowest peptide concentration) required to prevent visible bacterial growth after 18 h of incubation at 37 C in Mueller-Hinton broth against […]. As to conditions: Salmonella enterica. Format: functional, Salmonella enterica subsp. enterica serovar Enteritidis. The gist of the method:
as §1

The test system of a further assay is Pseudomonas aeruginosa. Description: Minimum inhibitory concentration (lowest peptide concentration) required to prevent visible bacterial growth after 18 hr of incubation at 37 C in Mueller-Hinton broth against Pseudomonas aeruginosa ATCC 27853. As to conditions: ATCC 27853, 18 h. Format: functional. In short, it runs like this:
as §1

Another assay concerns Salmonella typhimurium. As to the kind of experiment: Minimum inhibitory concentration (lowest peptide concentration) required to prevent visible bacterial growth after 18 hr of incubation at 37 C in Mueller-Hinton broth against Salmonella Typhimurium ATCC 14028. Format: functional, Salmonella enterica subsp. enterica serovar Typhimurium. The following applies: Salmonella enterica. The gist of the method:
as §1

≈ marks a conversion by molar mass, not a printed value. Where a SMILES comes first, the peptide text is derived from it. The star is where a group is joined. X2 = CC(=O)N[C@@H]1[C@@H](O)[C@H](O)[C@@H](CO)O[C@@H]1*

Five compounds from ChEMBL document CHEMBL1135826, “Antimicrobial peptides: synthesis and antibacterial activity of linear and cyclic drosocin and apidaecin 1b analogues” (2002) can be followed below.

Usually MIC stands for the smallest concentration in the dilution series that meets the test's criterion for growth inhibition. For the compound `CC[C@H](C)[C@H](NC(=O)[C@@H]1CCCN1C(=O)[C@H](CCCN=C(N)N)NC(=O)[C@@H]1CCCN1C(=O)[C@H](Cc1c[nH]cn1)NC(=O)[C@H](CO)NC(=O)[C@@H](NC(=O)[C@@H]1CCCN1C(=O)[C@H](CCCN=C(N)N)NC(=O)[C@@H]1CCCN1C(=O)[C@H](CO)NC(=O)[C@H](Cc1ccc(O)cc1)NC(=O)[C@@H]1CCCN1C(=O)[C@H](CCCN=C(N)N)NC(=O)[C@@H]1CCCN1C(=O)[C@H](CCCCN)NC(=O)CN)[C@@H](C)O[C@H]1O[C@H](CO)[C@@H](O)[C@H](O)[C@H]1NC(C)=O)C(=O)N[C@@H](CCCN=C(N)N)C(=O)N[C@H](C(=O)O)C(C)C` (H-GKPRPYSPRPT(X2)SHPRPIRV-OH), the MIC is 1 µM (≈ 2.4 µg/mL) in the assay on Escherichia coli [1]; 1 µM (≈ 2.4 µg/mL) in the assay with Salmonella enteritidis [2]; 1 µM (≈ 2.4 µg/mL) against Escherichia coli [3]; above 64 µM with Staphylococcus aureus; 1 µM (≈ 2.4 µg/mL) in the assay with Escherichia coli [4]; 8 µM (≈ 19.2 µg/mL) against Klebsiella pneumoniae [5]. In addition, the MIC is 1 µM (≈ 2.4 µg/mL) in the assay with Escherichia coli [6]; 8 µM (≈ 19.2 µg/mL) against Escherichia coli [7]; above 64 µM in assay [8]; above 128 µM against Acinetobacter baumannii; 4 µM (≈ 9.61 µg/mL) in the assay with Klebsiella pneumoniae [9]; 2 µM (≈ 4.8 µg/mL) in the assay with Salmonella enteritidis [10]. For the same compound, the MIC with Pseudomonas aeruginosa is above 128 µM; against Salmonella typhimurium it was 2 µM (≈ 4.8 µg/mL).
As to `CC[C@H](C)[C@@H]1NC(=O)[C@H](Cc2ccc(O)cc2)NC(=O)[C@H](C(C)C)NC(=O)[C@@H]2CCCN2C(=O)[C@H](CCCN=C(N)N)NC(=O)[C@H](CC(N)=O)NC(=O)[C@H](CC(N)=O)NC(=O)CNC(=O)[C@H](CC(C)C)NC(=O)[C@H](CCCN=C(N)N)NC(=O)[C@@H]2CCCN2C(=O)[C@H](Cc2c[nH]cn2)NC(=O)[C@@H]2CCCN2C(=O)[C@@H]2CCCN2C(=O)[C@H](CCCN=C(N)N)NC(=O)[C@@H]2CCCN2C(=O)[C@H](CCC(N)=O)NC(=O)[C@@H]2CCCN2C1=O` (HELM PEPTIDE1{G.N.N.R.P.V.Y.I.P.Q.P.R.P.P.H.P.R.L}$PEPTIDE1,PEPTIDE1,1:R1-18:R2$$$V2.0), the MIC was 64 µM (≈ 134 µg/mL) against Escherichia coli [1]; above 64 µM with Salmonella enteritidis [2]; above 64 µM against Escherichia coli [3]; above 64 µM against Staphylococcus aureus; 32 µM (≈ 66.9 µg/mL) against Escherichia coli [4]; above 64 µM against Klebsiella pneumoniae [5]. Moreover, the MIC is 64 µM (≈ 134 µg/mL) against Escherichia coli [6]; above 64 µM against Escherichia coli [7]; above 64 µM in assay [8]; above 128 µM against Acinetobacter baumannii; above 64 µM in the assay on Klebsiella pneumoniae [9]; above 64 µM in the assay with Salmonella enteritidis [10]. The MIC with Pseudomonas aeruginosa is above 128 µM; against Salmonella typhimurium it was above 64 µM.
For the compound `CC[C@H](C)[C@H](NC(=O)[C@H](Cc1ccc(O)cc1)NC(=O)[C@@H](NC(=O)[C@@H]1CCCN1C(=O)[C@H](CCCNC(=N)N)NC(=O)[C@H](CC(N)=O)NC(=O)[C@H](CC(N)=O)NC(=O)CN)C(C)C)C(=O)N1CCC[C@H]1C(=O)N[C@@H](CCC(N)=O)C(=O)N1CCC[C@H]1C(=O)N[C@@H](CCCNC(=N)N)C(=O)N1CCC[C@H]1C(=O)N1CCC[C@H]1C(=O)N[C@@H](Cc1cnc[nH]1)C(=O)N1CCC[C@H]1C(=O)N[C@@H](CCCNC(=N)N)C(=O)N[C@@H](CC(C)C)C(=O)O` [APIDAECIN], the MIC in the assay with Escherichia coli [1] is 4 µM (≈ 8.43 µg/mL); in the assay on Salmonella enteritidis [2], 4 µM (≈ 8.43 µg/mL); in the assay with Escherichia coli [3], 4 µM (≈ 8.43 µg/mL); against Staphylococcus aureus, above 64 µM; with Escherichia coli [4], 4 µM (≈ 8.43 µg/mL); against Klebsiella pneumoniae [5], 32 µM (≈ 67.5 µg/mL). Also, the MIC in the assay with Escherichia coli [6] is 4 µM (≈ 8.43 µg/mL); against Escherichia coli [7], above 64 µM; in assay [8], above 64 µM; in the assay with Acinetobacter baumannii, above 128 µM; with Klebsiella pneumoniae [9], 32 µM (≈ 67.5 µg/mL); against Salmonella enteritidis [10] it was 4 µM (≈ 8.43 µg/mL). Also, the MIC in the assay on Pseudomonas aeruginosa was above 128 µM; in the assay on Salmonella typhimurium it was 8 µM (≈ 16.9 µg/mL).
For the compound `CC[C@H](C)[C@H](NC(=O)[C@H](Cc1ccc(O)cc1)NC(=O)[C@@H](NC(=O)[C@@H]1CCCN1C(=O)[C@H](CCCN=C(N)N)NC(=O)[C@H](CC(N)=O)NC(=O)[C@H](CC(N)=O)NC(=O)CN)C(C)C)C(=O)N1CCC[C@H]1C(=O)N[C@@H](CCC(N)=O)C(=O)N1CCC[C@H]1C(=O)N[C@@H](CCCN=C(N)N)C(=O)N1CCC[C@H]1C(=O)N[C@H](C(=O)N1CCC[C@H]1C(=O)N[C@@H](Cc1c[nH]cn1)C(=O)N1CCC[C@H]1C(=O)N[C@@H](CCCN=C(N)N)C(=O)N[C@@H](CC(C)C)C(=O)O)[C@@H](C)O[C@H]1O[C@H](CO)[C@@H](O)[C@H](O)[C@H]1NC(C)=O` (H-GNNRPVYIPQPRPT(X2)PHPRL-OH), the MIC with Escherichia coli [1] was 32 µM (≈ 77.2 µg/mL); with Salmonella enteritidis [2], 64 µM (≈ 154 µg/mL); with Escherichia coli [3], 32 µM (≈ 77.2 µg/mL); against Staphylococcus aureus, above 64 µM; in the assay on Escherichia coli [4] it was 64 µM (≈ 154 µg/mL); against Klebsiella pneumoniae [5], above 128 µM. Moreover, the MIC in the assay on Escherichia coli [6] was 32 µM (≈ 77.2 µg/mL); in the assay on Escherichia coli [7], above 64 µM; in [8], above 64 µM; against Acinetobacter baumannii it was above 128 µM; in the assay with Klebsiella pneumoniae [9], above 128 µM; with Salmonella enteritidis [10] it was above 64 µM. In addition, the MIC was above 128 µM against Pseudomonas aeruginosa and 64 µM (≈ 154 µg/mL) in the assay with Salmonella typhimurium.
H-GKPRPYSPRPTSHPRPIRV-OH [DROSOCIN]: the MIC was above 64 µM against Escherichia coli [1]; 16 µM against Salmonella enteritidis [2]; 4 µM against Escherichia coli [3]; above 64 µM against Staphylococcus aureus; 8 µM against Escherichia coli [4]; 64 µM in the assay with Klebsiella pneumoniae [5]. Also, the MIC against Escherichia coli [6] was 2 µM; against Escherichia coli [7], above 128 µM; in assay [8] it was above 64 µM; in the assay on Acinetobacter baumannii, above 128 µM; against Klebsiella pneumoniae [9], 128 µM; against Salmonella enteritidis [10] it was 8 µM. In addition, the MIC with Pseudomonas aeruginosa was above 128 µM; in the assay on Salmonella typhimurium it was 32 µM.
